From ChEMBL document CHEMBL5257059, “Pyridine-Based 1,2,4-Triazolo-Tethered Indole Conjugates Potentially Affecting TNKS and PI3K in Colorectal Cancer” (ACS Med Chem Lett, 2023)
Values belong to the molecule of their own block, whether it stands above or below them. The source made the active and inactive calls. The rule behind the calls is not given here.

Experiments:
[1] = target: 182 kDa tankyrase-1-binding protein (Homo sapiens) (UniProt Q9C0C2); assay: Inhibition of TAB-182 phosphorylation in human HT-29 cells at 1 uM incubated for 72 hrs by Western blot analysis; type: cell-based
Sequence of 182 kDa tankyrase-1-binding protein (Homo sapiens) (Q9C0C2 whole entry): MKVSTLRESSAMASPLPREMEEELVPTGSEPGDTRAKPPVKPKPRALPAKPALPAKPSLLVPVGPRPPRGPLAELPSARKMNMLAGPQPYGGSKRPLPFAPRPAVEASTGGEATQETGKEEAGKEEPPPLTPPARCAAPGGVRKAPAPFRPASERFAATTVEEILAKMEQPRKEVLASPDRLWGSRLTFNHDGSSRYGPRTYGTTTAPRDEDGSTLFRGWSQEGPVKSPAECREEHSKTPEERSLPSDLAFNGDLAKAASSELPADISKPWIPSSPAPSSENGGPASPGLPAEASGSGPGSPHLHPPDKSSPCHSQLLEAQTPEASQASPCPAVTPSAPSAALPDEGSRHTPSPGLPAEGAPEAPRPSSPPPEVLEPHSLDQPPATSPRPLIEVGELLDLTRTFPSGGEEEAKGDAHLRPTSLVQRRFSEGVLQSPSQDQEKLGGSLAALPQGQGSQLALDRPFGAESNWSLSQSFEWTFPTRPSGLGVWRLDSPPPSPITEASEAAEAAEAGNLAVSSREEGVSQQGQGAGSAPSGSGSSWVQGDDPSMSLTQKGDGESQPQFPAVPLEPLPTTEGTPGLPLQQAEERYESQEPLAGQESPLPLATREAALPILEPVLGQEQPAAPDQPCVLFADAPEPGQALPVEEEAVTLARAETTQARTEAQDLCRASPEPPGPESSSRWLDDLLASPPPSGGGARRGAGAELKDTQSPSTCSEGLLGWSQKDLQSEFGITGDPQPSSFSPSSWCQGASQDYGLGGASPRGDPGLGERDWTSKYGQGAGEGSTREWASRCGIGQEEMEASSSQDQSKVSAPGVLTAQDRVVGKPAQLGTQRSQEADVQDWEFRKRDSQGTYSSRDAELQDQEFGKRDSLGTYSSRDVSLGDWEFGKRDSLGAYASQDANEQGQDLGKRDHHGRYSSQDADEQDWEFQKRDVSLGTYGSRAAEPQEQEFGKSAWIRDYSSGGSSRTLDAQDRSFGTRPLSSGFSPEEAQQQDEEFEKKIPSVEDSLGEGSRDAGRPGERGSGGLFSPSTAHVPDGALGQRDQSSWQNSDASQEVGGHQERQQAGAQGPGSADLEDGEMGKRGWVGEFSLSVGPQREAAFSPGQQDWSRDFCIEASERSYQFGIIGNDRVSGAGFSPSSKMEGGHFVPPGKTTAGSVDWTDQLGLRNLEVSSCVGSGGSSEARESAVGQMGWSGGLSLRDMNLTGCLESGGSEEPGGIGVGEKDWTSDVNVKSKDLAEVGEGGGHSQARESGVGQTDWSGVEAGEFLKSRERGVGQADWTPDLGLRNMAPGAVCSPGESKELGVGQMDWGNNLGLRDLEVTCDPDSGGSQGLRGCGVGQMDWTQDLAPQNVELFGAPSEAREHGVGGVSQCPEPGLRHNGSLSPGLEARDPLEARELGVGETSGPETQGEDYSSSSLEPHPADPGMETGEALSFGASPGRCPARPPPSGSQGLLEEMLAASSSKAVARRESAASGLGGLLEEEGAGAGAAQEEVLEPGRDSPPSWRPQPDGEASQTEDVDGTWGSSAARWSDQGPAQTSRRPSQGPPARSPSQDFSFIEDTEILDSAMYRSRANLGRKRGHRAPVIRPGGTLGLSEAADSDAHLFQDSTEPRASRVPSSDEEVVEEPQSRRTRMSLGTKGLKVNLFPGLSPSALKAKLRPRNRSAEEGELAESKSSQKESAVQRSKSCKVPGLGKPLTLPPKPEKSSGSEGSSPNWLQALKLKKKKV

HT-29 [2] = assay: Induction of ROS generation in human HT-29 cells at 1 uM by CM-H2DCFDA fluorescent probe based flow cytometry analysis (reference value: 0.528%); type: functional
HT-29 [3] = assay: Inhibition of PI3K-p85 protein expression in human HT-29 cells at 1 uM incubated for 72 hrs by Western blot analysis; type: functional, cell-based
HT-29 [4] = assay: Inhibition of phosphorylated GSK-3beta protein expression in human HT-29 cells at 1 uM incubated for 72 hrs by Western blot analysis; type: functional, cell-based
HT-29 [5] = assay: Inhibition of AXIN-2 protein expression in human HT-29 cells at 1 uM incubated for 72 hrs by Western blot analysis; type: functional, cell-based
[6] = target: Glycogen synthase kinase-3 beta (Homo sapiens) (UniProt P49841); assay: Inhibition of GSK3beta phosphorylation in human HT-29 cells at 1 uM incubated for 72 hrs by Western blot analysis; type: cell-based
Sequence of Glycogen synthase kinase-3 beta (Homo sapiens) (P49841 whole entry, looked up): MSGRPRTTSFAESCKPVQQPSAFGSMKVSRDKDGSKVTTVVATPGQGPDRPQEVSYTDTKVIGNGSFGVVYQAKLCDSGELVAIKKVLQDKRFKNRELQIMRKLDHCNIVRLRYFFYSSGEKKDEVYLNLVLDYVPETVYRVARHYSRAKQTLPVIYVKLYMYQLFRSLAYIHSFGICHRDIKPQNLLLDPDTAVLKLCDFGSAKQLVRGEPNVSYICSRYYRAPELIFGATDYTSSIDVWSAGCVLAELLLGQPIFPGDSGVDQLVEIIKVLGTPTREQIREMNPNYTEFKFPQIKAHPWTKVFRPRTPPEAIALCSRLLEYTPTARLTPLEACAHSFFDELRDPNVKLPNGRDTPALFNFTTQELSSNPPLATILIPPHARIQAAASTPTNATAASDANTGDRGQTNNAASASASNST

HT-29 [7] = assay: Inhibition of TAB-182 protein expression in human HT-29 cells at 1 uM incubated for 72 hrs by Western blot analysis; type: functional, cell-based
HT-29 [8] = assay: Induction of apoptosis in human HT29 cells assessed as increase in early apoptotic cells at 1 uM incubated for 24 hrs by annexin V/PI staining based flow cytometry analysis; type: functional, cell-based
Outline: (§1)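 Annexin/PI double staining of HT-29 cells after 24 h exposure at 1, 2 or 4 μM. Flow cytometry gated early apoptotic, late apoptotic and necrotic populations, reported as % of cells. Comparison to untreated control used two-way ANOVA followed by Tukey's post hoc analysis.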

HT-29 [9] = assay: Induction of mitochondrial damage in human HT-29 cells assessed as increase in monomer formation at 1 uM incubated for 24 hrs by JC-1 staining based flow cytometry analysis; type: functional, cell-based
Outline: (§2)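 HT-29 cells exposed 24 h to test agent at 1, 2 or 4 μM, then stained with JC-1. Flow cytometry scored the % of cells in JC-1 aggregate versus monomer populations. Treated groups were compared with untreated control by two-way ANOVA with Tukey's post hoc test.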

[10] = target: Phosphatidylinositol 3-kinase regulatory subunit alpha (Homo sapiens) (UniProt P27986); assay: Inhibition of PI3K-P85 phosphorylation in human HT-29 cells at 2 uM incubated for 72 hrs by Western blot analysis; type: cell-based
Sequence of Phosphatidylinositol 3-kinase regulatory subunit alpha (Homo sapiens) (P27986 whole entry): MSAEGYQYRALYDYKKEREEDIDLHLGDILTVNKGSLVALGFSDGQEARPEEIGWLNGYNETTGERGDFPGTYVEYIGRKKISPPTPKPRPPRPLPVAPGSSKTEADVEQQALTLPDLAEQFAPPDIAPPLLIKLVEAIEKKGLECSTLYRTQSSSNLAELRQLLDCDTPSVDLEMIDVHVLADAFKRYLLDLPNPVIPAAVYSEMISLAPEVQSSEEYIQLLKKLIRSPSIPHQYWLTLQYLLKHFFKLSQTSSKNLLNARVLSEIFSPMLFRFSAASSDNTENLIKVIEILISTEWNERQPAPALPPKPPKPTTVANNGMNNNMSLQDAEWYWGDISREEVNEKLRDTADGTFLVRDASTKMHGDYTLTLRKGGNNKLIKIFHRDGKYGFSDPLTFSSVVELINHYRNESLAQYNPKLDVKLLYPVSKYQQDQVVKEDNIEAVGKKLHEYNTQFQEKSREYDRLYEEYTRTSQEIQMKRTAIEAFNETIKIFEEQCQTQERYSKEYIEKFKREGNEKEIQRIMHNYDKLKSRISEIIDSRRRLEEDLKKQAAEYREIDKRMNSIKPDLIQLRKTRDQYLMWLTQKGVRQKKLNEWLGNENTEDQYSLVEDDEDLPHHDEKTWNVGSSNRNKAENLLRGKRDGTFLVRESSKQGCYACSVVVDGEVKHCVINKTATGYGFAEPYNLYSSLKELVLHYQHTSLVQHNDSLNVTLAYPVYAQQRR

HT-29 [11] = assay: Downregulation of beta-catenin protein expression in human HT-29 cells at 2 uM by immunostaining based confocal microscopic analysis; type: functional, cell-based
HT-29 [12] = assay: Downregulation of TAB-182 protein expression in human HT-29 cells at 2 uM by immunostaining based confocal microscopic analysis; type: functional, cell-based
HT-29 [13] = assay: Induction of cell cycle arrest in human HT-29 cells assessed as accumulation of cells at G0/G1 phase at 2 uM incubated for 24 hrs by RNase/PI staining based flow cytometry analysis (reference value: 50.206%); type: functional
HT-29 [14] = assay: Induction of apoptosis in human HT29 cells assessed as increase in early apoptotic cells at 2 uM incubated for 24 hrs by annexin V/PI staining based flow cytometry analysis; type: functional, cell-based; outline: as §1
[15] = target: Glycogen synthase kinase-3 beta (Homo sapiens) (UniProt P49841); assay: Inhibition of GSK3beta phosphorylation in human HT-29 cells at 2 uM incubated for 72 hrs by Western blot analysis; type: cell-based
HT-29 [16] = assay: Induction of mitochondrial damage in human HT-29 cells assessed as increase in monomer formation at 2 uM incubated for 24 hrs by JC-1 staining based flow cytometry analysis; type: functional, cell-based; outline: as §2
[17] = target: T1, Catenin beta-1 (Homo sapiens) (UniProt P35222); assay: Inhibition of beta-catenin phosphorylation in human HT-29 cells at 2 uM incubated for 72 hrs by Western blot analysis; type: cell-based
T1 sequence (whole entry): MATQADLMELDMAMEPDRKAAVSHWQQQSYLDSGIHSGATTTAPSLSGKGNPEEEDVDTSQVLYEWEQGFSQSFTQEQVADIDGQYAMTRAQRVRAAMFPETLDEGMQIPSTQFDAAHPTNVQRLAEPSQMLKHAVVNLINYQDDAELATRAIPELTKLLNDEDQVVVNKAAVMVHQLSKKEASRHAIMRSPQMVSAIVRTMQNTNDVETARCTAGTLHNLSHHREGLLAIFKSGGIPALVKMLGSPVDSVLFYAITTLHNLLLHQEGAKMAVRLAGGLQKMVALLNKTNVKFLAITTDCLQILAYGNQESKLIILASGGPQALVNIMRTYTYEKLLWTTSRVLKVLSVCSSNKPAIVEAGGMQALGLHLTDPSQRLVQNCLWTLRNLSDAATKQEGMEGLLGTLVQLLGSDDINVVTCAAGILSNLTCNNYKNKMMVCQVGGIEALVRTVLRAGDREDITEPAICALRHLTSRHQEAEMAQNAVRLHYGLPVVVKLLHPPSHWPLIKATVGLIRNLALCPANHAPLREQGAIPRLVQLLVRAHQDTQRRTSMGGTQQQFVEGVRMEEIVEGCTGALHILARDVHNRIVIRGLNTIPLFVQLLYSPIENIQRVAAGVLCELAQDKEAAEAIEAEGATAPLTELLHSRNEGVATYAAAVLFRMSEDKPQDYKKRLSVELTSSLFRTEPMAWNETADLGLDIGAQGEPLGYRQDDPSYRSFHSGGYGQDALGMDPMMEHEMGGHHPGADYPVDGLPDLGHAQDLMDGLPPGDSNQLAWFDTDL

HT-29 [18] = assay: Induction of cell cycle arrest in human HT-29 cells assessed as accumulation of cells at G0/G1 phase at 4 uM incubated for 24 hrs by RNase/PI staining based flow cytometry analysis (reference value: 50.206%); type: functional
[19] = target: Glycogen synthase kinase-3 beta (Homo sapiens) (UniProt P49841); assay: Inhibition of GSK3beta phosphorylation in human HT-29 cells at 4 uM incubated for 72 hrs by Western blot analysis; type: cell-based
HT-29 [20] = assay: Downregulation of TAB-182 protein expression in human HT-29 cells at 4 uM by immunostaining based confocal microscopic analysis; type: functional, cell-based
HT-29 [21] = assay: Induction of apoptosis in human HT29 cells assessed as increase in early apoptotic cells at 4 uM incubated for 24 hrs by annexin V/PI staining based flow cytometry analysis; type: functional, cell-based; outline: as §1
[22] = target: T1, Catenin beta-1 (Homo sapiens); assay: Inhibition of beta-catenin phosphorylation in human HT-29 cells at 4 uM incubated for 72 hrs by Western blot analysis; type: cell-based
HT-29 [23] = assay: Inhibition of pan-AKT protein expression in human HT-29 cells at 4 uM incubated for 72 hrs by Western blot analysis; type: functional, cell-based
HT-29 [24] = assay: Inhibition of beta-actin protein expression in human HT-29 cells at 4 uM incubated for 72 hrs by Western blot analysis; type: functional, cell-based
HT-29 [25] = assay: Inhibition of GSK-3beta protein expression in human HT-29 cells at 4 uM incubated for 72 hrs by Western blot analysis; type: functional, cell-based
HT-29 [26] = assay: Inhibition of AKT protein expression in human HT-29 cells at 4 uM incubated for 72 hrs by Western blot analysis; type: functional, cell-based
HT-29 [27] = assay: Inhibition of phosphorylated GSK-3beta protein expression in human HT-29 cells at 4 uM incubated for 72 hrs by Western blot analysis; type: functional, cell-based
HT-29 [28] = assay: Downregulation of beta-catenin protein expression in human HT-29 cells at 4 uM by immunostaining based confocal microscopic analysis; type: functional, cell-based

inhibition [1]: Active
inhibition [6]: Active
SMILES: COc1ccc(-n2c(SCCc3c[nH]c4ccccc34)nnc2-c2ccncc2)cc1
Activity (HT-29 [2]): 15.334%
inhibition (HT-29 [3]): Active
inhibition (HT-29 [4]): Active
inhibition (HT-29 [5]): Active
inhibition (HT-29 [7]): Active
Activity (HT-29 [8]): Active
Activity (HT-29 [9]): Active

inhibition [10]: Active
inhibition [15]: Active
inhibition [17]: Active
SMILES: Fc1ccccc1-n1c(SCCc2c[nH]c3ccccc23)nnc1-c1ccncc1
Activity (HT-29 [11]): Active
Activity (HT-29 [12]): Active
Activity (HT-29 [13]): 67.66%
Activity (HT-29 [14]): Active
Activity (HT-29 [16]): Active

inhibition [19]: Active
inhibition [22]: Active
SMILES: COc1cccc(-n2c(SCCc3c[nH]c4ccccc34)nnc2-c2ccncc2)c1
Activity (HT-29 [18]): 42.657%
Activity (HT-29 [20]): Active
Activity (HT-29 [21]): Active
inhibition (HT-29 [23]): Active
inhibition (HT-29 [24]): Active
inhibition (HT-29 [25]): Active
inhibition (HT-29 [26]): Active
inhibition (HT-29 [27]): Active
Activity (HT-29 [28]): Active
